Calls of active or inactive are those of the source. The calls are words filed in the database; no cut-off is given here.
Experiments:
[1] = system: HCT-116; assay: cells; format: functional, cell-based; conditions: Homo sapiens, HCT-116, 72 h
[2] = system: HepG2; assay: cells; format: functional, cell-based; conditions: Homo sapiens, HepG2, 72 h
[3] = molecular target: T1, Histone deacetylase 1 (Homo sapiens, UniProt Q13547); assay: Inhibition of recombinant full length human C-terminal His/flag-tagged HDAC1 expressed in baculovirus infected Sf9 insect cells after 30 mins by fluorescence assay
T1 sequence (Q13547 whole entry): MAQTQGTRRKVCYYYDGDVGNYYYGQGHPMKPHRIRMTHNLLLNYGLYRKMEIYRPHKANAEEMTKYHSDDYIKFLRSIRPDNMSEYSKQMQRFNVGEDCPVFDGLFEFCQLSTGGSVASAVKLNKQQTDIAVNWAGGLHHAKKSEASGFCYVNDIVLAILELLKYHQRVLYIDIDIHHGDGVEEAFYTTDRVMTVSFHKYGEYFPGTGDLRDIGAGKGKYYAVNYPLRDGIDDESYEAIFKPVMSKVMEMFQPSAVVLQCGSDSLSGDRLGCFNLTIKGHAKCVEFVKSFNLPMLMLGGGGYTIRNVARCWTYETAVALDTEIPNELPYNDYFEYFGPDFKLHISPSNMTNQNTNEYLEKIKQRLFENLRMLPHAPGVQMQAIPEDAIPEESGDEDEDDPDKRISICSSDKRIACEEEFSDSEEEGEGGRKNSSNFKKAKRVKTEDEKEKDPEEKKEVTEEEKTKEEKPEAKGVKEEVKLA

[4] = molecular target: T2, Nicotinamide phosphoribosyltransferase (Homo sapiens, UniProt P43490); assay: Inhibition of NAMPT (unknown origin) using NAM as substrate incubated for 5 mins followed by substrate addition measured after 15 mins by fluorometric method
Target sequence in this assay (P43490 whole entry): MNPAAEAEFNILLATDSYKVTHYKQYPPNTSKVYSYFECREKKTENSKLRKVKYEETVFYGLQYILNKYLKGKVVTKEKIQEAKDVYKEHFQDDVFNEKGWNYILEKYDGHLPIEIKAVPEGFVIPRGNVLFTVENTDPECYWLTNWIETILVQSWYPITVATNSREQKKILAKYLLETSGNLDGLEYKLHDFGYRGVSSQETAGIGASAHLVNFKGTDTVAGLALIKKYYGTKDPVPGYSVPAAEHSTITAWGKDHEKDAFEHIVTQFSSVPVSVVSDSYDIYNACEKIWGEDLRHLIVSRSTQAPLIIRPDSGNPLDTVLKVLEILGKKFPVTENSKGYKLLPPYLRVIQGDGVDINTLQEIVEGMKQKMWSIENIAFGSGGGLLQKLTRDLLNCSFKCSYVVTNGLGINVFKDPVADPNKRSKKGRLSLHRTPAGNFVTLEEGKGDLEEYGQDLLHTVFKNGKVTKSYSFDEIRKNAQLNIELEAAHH

[5] = system: A549; assay: cells; format: functional, cell-based; conditions: Homo sapiens, A549, 72 h
[6] = system: HCT-116; assay: Antitumor activity against human HCT116 cells xenografted in BALB/C nude mouse assessed as tumor growth inhibition at 15 mg/kg, ip bid administered for 21 consecutive days measured every 3 days; format: functional; conditions: HCT-116, ip, 72 h, read-out: TGI
Summary of the method: (§1)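 HCT116 tumour xenografts were grown in nude mice. Agents were given ip twice daily for 21 consecutive days. Tumour growth and body weight were followed. Tumour growth inhibition (TGI) and relative increment ratio (T/C) were derived. Data are mean ± standard deviation, compared with the control group by Student's t test.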

[7] = system: Mus musculus; assay: Toxicity in BALB/C nude mouse xenografted with human HCT116 cells assessed as body weight loss at 15 mg/kg, ip bid administered for 21 consecutive days measured every 3 days; format: organism-based; conditions: in vivo, 72 h
Summary of the method: as §1

[8] = system: Mus musculus; assay: Toxicity in BALB/C nude mouse xenografted with human HCT116 cells assessed as body weight loss at 25 mg/kg, ip bid administered for 21 consecutive days measured every 3 days; format: organism-based; conditions: in vivo, 72 h
Summary of the method: as §1

[9] = molecular target: T3, Histone deacetylase (Homo sapiens) (UniProt Q13547+O15379+Q9UBN7+Q92769+Q9UQL6+Q8WUI4+Q9BY41+Q96DB2+P56524+Q9UKV0+Q969S8); assay: Inhibition of HDAC in human HCT116 cells assessed as increase in acetyl-histone H4 level at 1 to 5 uM after 24 hrs by Western blot analysis; format: cell-based
Summary of the method: (§2)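 HCT116 cells were treated for 24 h at 1 μM and 5 μM. Acetylated histone H3 and acetylated histone H4 were detected by Western blot.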

[10] = molecular target: T2, Nicotinamide phosphoribosyltransferase; assay: Binding affinity to NAMPT in human HCT116 cells assessed as change in melting temperature at 10 uM after 3 hrs by CETSA; format: cell-based
Target sequence in this assay (P43490 whole entry, looked up): as the sequence (P43490 whole entry) above

[11] = molecular target: Histone deacetylase 4 (Homo sapiens, UniProt P56524); assay: Inhibition of recombinant human N-terminal GST-tagged HDAC4 (612 to end residues) expressed in baculovirus infected Sf9 insect cells after 30 mins by fluorescence assay
Sequence of Histone deacetylase 4 (P56524 whole entry, the tested form may be a part): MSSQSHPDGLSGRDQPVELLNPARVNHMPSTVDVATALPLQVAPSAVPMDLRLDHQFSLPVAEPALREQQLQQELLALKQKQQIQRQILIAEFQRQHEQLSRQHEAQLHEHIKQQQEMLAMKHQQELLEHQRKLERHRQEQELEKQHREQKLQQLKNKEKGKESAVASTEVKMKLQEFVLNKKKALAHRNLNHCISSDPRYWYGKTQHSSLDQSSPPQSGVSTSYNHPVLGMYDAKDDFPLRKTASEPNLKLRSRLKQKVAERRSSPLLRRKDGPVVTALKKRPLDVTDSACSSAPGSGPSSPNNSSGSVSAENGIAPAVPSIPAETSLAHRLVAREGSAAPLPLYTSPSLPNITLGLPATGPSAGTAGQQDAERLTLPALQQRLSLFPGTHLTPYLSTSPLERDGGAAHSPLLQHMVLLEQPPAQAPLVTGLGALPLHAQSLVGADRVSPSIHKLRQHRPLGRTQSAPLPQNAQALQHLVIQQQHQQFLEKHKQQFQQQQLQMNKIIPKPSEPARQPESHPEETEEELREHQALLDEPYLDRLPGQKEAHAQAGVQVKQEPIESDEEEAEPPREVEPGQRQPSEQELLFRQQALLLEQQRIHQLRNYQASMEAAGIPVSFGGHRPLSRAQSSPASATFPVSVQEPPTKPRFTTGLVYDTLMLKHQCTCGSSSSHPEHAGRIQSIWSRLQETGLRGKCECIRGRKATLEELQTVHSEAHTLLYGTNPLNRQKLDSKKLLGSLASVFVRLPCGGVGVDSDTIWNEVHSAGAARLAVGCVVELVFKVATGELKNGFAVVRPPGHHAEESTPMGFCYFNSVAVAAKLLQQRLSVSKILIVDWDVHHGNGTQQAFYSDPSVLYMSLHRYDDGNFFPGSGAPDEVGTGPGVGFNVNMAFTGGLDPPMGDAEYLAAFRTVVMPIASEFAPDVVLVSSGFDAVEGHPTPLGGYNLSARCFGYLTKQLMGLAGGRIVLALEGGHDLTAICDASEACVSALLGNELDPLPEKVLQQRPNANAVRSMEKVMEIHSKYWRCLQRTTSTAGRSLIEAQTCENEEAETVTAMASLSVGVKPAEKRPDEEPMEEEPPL

[12] = molecular target: Histone deacetylase 3/NCoR1 (Homo sapiens, UniProt O15379); assay: Inhibition of human recombinant HDAC3/GST-tagged NCOR1 DAD (397 to 503 residues) expressed in baculovirus expression system after 30 mins by fluorescence assay
Sequence of Histone deacetylase 3/NCoR1 (O15379 whole entry, the tested form may be a part): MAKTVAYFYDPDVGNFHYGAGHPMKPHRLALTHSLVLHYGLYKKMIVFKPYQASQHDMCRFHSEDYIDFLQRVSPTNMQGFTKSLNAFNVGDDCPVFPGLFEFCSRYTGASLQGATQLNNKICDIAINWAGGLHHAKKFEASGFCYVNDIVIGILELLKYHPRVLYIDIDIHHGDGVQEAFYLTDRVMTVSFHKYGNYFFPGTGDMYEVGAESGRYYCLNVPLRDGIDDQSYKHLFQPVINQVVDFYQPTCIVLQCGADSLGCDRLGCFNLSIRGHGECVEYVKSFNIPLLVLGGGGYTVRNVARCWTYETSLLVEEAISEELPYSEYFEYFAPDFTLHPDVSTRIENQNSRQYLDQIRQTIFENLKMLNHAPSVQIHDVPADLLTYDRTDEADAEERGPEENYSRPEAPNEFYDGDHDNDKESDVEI
Sequence of Histone deacetylase 3/NCoR1 (O75376 whole entry, further chain, the tested form may be a part): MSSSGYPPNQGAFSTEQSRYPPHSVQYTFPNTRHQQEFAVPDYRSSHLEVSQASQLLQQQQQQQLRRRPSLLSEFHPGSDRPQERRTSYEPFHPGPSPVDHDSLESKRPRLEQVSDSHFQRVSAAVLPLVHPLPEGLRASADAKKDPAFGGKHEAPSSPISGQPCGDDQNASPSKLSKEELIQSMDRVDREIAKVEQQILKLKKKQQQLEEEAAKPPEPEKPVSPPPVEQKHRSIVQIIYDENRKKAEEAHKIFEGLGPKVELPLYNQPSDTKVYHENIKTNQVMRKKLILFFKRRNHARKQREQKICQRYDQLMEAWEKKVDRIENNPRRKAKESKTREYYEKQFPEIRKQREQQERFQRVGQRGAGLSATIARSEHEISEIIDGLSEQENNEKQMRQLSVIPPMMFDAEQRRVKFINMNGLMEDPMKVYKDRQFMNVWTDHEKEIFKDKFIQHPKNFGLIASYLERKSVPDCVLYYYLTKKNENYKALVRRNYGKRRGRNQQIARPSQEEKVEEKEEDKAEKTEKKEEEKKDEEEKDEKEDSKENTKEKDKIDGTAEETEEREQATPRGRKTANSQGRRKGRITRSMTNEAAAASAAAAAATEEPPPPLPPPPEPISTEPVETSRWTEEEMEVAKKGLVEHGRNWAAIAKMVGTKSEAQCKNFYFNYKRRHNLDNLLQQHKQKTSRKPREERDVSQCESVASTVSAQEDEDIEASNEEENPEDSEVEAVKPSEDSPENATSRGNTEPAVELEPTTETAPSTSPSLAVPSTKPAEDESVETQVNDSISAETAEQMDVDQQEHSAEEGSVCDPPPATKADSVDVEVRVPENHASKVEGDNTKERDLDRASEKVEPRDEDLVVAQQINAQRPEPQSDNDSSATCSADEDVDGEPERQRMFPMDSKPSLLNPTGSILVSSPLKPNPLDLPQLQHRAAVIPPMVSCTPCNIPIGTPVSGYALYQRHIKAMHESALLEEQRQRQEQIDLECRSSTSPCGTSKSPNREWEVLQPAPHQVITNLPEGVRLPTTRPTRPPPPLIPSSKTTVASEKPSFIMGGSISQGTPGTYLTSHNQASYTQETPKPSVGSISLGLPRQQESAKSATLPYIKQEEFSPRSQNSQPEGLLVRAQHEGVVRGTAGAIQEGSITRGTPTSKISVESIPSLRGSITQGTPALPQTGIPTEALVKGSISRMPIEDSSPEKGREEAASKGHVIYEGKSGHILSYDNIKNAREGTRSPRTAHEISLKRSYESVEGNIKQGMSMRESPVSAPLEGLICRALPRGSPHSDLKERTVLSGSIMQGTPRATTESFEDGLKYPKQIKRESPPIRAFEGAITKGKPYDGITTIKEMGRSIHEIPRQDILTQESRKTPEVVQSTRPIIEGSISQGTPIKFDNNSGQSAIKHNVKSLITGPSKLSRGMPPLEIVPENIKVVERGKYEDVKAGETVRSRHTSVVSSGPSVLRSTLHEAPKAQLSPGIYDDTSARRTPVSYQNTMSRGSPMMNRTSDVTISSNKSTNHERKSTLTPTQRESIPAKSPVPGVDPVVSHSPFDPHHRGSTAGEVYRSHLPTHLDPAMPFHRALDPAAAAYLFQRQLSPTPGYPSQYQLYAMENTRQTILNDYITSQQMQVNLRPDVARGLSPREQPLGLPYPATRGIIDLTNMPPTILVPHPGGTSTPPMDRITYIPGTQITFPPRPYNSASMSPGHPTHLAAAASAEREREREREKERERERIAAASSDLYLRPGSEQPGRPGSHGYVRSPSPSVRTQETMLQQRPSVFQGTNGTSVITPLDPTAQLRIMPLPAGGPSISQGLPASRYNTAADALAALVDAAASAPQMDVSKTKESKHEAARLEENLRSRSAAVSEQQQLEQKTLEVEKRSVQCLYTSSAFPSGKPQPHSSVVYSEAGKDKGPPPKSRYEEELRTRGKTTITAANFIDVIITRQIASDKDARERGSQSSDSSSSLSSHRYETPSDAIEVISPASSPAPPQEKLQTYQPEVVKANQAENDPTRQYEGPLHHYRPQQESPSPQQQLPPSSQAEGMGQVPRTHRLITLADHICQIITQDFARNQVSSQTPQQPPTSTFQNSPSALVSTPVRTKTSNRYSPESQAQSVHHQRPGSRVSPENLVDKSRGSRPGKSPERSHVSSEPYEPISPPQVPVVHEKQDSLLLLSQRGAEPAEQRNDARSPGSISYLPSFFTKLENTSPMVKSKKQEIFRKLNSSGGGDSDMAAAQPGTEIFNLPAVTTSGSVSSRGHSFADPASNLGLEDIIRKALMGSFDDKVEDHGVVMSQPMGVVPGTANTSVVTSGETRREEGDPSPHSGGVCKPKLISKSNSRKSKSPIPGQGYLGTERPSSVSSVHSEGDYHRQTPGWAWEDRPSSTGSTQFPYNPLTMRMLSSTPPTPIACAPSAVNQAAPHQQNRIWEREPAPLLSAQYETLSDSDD

[13] = molecular target: T3, Histone deacetylase (Homo sapiens); assay: Inhibition of HDAC in human HCT116 cells assessed as increase in acetyl-histone H3 level at 1 to 5 uM after 24 hrs by Western blot analysis; format: cell-based
Summary of the method: as §2

[14] = molecular target: T4, Protein deacetylase HDAC6 (Homo sapiens, UniProt Q9UBN7); assay: Inhibition of recombinant human full length C-terminal flag-tagged HDAC6 expressed in baculovirus infected Sf9 insect cells after 30 mins by fluorescence assay
T4 sequence (Q9UBN7 whole entry): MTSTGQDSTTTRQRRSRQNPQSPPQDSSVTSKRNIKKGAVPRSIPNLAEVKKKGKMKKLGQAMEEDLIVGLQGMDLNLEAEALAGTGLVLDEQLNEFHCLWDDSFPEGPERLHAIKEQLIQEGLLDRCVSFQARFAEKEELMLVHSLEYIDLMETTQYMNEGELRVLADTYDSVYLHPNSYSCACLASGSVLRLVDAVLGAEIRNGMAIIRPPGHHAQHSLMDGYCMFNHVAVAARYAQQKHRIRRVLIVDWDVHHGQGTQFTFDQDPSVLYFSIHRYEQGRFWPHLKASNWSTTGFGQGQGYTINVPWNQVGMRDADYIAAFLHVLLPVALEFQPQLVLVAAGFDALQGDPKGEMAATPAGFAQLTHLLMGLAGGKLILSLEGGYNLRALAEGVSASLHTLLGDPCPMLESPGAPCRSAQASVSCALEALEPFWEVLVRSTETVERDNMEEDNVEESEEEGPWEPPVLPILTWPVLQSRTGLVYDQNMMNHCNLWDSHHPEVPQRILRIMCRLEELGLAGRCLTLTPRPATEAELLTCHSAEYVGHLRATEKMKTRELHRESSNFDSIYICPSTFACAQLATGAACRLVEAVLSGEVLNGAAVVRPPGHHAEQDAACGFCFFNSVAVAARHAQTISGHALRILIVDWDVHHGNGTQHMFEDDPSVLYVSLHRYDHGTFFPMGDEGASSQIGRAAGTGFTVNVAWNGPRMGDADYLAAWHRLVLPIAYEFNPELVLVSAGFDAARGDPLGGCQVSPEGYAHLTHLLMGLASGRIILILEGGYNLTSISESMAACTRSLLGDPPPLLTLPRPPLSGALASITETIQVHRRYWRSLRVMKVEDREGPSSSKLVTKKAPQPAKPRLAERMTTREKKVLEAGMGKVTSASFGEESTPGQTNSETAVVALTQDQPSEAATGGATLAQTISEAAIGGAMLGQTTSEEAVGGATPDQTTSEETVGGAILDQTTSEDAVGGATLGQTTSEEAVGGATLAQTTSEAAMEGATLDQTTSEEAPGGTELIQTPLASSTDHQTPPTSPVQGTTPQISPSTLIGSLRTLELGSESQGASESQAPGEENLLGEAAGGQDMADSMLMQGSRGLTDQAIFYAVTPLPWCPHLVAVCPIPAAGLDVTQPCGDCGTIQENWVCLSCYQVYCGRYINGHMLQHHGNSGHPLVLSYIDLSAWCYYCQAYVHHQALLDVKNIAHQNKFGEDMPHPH

[15] = molecular target: T1, Histone deacetylase 1; assay: Potency index, ratio of SAHA IC50 to compound IC50 for recombinant human full length C-terminal His/flag-tagged HDAC1 expressed in baculovirus infected Sf9 insect cells
[16] = system: HCT-116; assay: animal or person; format: functional, Homo sapiens; conditions: Mus musculus, HCT-116, ip, 72 h, read-out: TGI
[17] = molecular target: T5, Histone deacetylase 8 (Homo sapiens, UniProt Q9BY41); assay: Inhibition of recombinant human full length C-terminal His-tagged HDAC8 expressed in baculovirus infected Sf9 insect cells after 30 mins by fluorescence assay
T5 sequence (Q9BY41 whole entry): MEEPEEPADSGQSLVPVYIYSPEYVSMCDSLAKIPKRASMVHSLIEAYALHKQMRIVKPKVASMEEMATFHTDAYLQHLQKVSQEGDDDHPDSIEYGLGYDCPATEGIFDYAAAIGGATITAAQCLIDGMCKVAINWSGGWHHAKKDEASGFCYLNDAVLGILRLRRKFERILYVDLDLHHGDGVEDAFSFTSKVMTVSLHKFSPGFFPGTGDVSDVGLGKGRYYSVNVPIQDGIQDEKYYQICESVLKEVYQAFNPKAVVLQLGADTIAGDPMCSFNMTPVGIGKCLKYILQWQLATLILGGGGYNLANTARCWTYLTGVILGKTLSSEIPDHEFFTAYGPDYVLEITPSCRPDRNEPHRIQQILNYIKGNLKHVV

[18] = molecular target: T2, Nicotinamide phosphoribosyltransferase; assay: Inhibition of NAMPT in human HCT116 cells assessed as decrease in cellular NAD+ level after 24 hrs by MTT dye based spectrophotometric analysis; format: cell-based
Summary of the method: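 HCT116 cells were exposed to a concentration series for 24 h. Cellular NAD+ level was measured and concentration–response curves were fitted.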
Target sequence in this assay (P43490 whole entry, looked up): as the sequence (P43490 whole entry) above

[19] = molecular target: Histone deacetylase 2 (Homo sapiens, UniProt Q92769)

O=C(/C=C/c1ccc(CN(Cc2ccc(F)cc2)c2ncc(C(=O)NCCCn3ccnc3)s2)cc1)NO
IC50 [1]: 83 µM | IC50 [2]: 13 µM | IC50 [3]: 0.091 µM | IC50 [4]: 0.014 µM | IC50 [5]: 2.7 µM

O=C(NO)c1ccc(CN(Cc2ccc(F)cc2)c2ncc(C(=O)NCCCn3ccnc3)s2)cc1
IC50 [1]: 99 µM | IC50 [2]: 79 µM | IC50 [3]: 0.046 µM | IC50 [4]: 0.014 µM | IC50 [5]: 7.3 µM

O=C(CCCCCCN(Cc1ccc(F)cc1)c1ncc(C(=O)NCc2cccnc2)s1)NO
IC50 [1]: 17 µM | IC50 [2]: 14 µM | IC50 [3]: 0.095 µM | IC50 [4]: 0.47 µM | IC50 [5]: 22 µM

O=C(/C=C/c1cccnc1)NCCCCC1CCN(C(=O)c2ccccc2)CC1 [DAPORINAD]
inhibition in vivo at 15 mg/kg [6]: 39% | IC50 [5]: 3.7 µM | Activity [7]: Non-Toxic

O=C(CCCCCCC(=O)Nc1ccccc1)NO [VORINOSTAT]
Activity [8]: Non-Toxic

O=C(CCCCCCCN(Cc1ccc(F)cc1)c1ncc(C(=O)NCCCn2ccnc2)s1)NO
IC50 [1]: 63 µM | IC50 [2]: 26 µM | IC50 [3]: 0.044 µM | IC50 [4]: 0.018 µM | IC50 [5]: 6.6 µM

CC(C)CCN(CCCCCC(=O)NO)c1ncc(C(=O)NCCCn2ccnc2)s1
IC50 [1]: 85 µM | IC50 [2]: 106 µM | IC50 [3]: 0.06 µM | IC50 [4]: 0.02 µM | IC50 [5]: 13 µM

CC(C)CCN(CCCCCCC(=O)NO)c1ncc(C(=O)NCCCn2ccnc2)s1
IC50 [1]: 30 µM | inhibition [9]: Dose-dependent effect | ΔTm [10]: 3.01 °C | IC50 [11]: 12 µM | IC50 [12]: 0.00067 µM | inhibition [13]: Dose-dependent effect | IC50 [14]: 0.00064 µM | IC50 [2]: 24 µM | IC50 [3]: 0.002 µM | Ratio IC50 [15]: 10 | inhibition in vivo at 25 mg/kg [16]: 42% | IC50 [17]: 0.204 µM | inhibition [18]: Active | Activity [8]: Non-Toxic | IC50 [4]: 0.015 µM | IC50 [5]: 5.2 µM | IC50 [19]: 0.0068 µM

CC(C)CCN(CCCCCCC(=O)NO)c1ncc(C(=O)NCc2cccnc2)s1
IC50 [1]: 12 µM | IC50 [2]: 7 µM | IC50 [3]: 0.036 µM | IC50 [4]: 0.22 µM | IC50 [5]: 19 µM

O=C(CCCCCN(Cc1ccc(F)cc1)c1ncc(C(=O)NCCCn2ccnc2)s1)NO
IC50 [1]: 19 µM | IC50 [2]: 30 µM | IC50 [3]: 0.1 µM | IC50 [4]: 0.007 µM | IC50 [5]: 54 µM

O=C(CCCCCCN(Cc1ccc(F)cc1)c1ncc(C(=O)NCCCn2ccnc2)s1)NO
IC50 [1]: 9.7 µM | inhibition [9]: Dose-dependent effect | ΔTm [10]: 7.36 °C | IC50 [11]: 21 µM | IC50 [12]: 0.0041 µM | inhibition [13]: Dose-dependent effect | IC50 [14]: 0.0062 µM | IC50 [2]: 9.4 µM | IC50 [3]: 0.036 µM | IC50 [17]: 0.351 µM | inhibition [18]: Active | IC50 [4]: 0.019 µM | IC50 [5]: 9.7 µM | IC50 [19]: 0.033 µM

Source: ChEMBL document CHEMBL4138269, “Dual NAMPT/HDAC Inhibitors as a New Strategy for Multitargeting Antitumor Drug Discovery” (ACS Med Chem Lett, 2018)
